In general, IC50 refers to the concentration needed to halve the response being measured. Lower therefore signals higher potency. The term inhibition denotes the change of the read-out against control, counted positive when it falls. High values mean a response far below the control, low ones a response near the control.

The record followed here is ChEMBL document CHEMBL1157170, “Novel 5-azaindolocarbazoles as cytotoxic agents and Chk1 inhibitors” (Bioorg Med Chem, 2008).

The source made the active and inactive calls. No cut-off for these calls is given here.

In test [1] the test system is L1210. Put plainly: Antiproliferative activity against mouse L1210 cells after 48 hrs by microculture tetrazolium assay. Format: functional, cell-based. The settings on record: L1210, 48 h. The essentials:
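L1210 cells grown in RPMI 1640 with 10% fetal calf serum, 2 mM L-glutamine, penicillin/streptomycin and 10 mM Hepes (pH 7.4). Exposed for 48 h (four doubling times) to nine serial dilutions, each in triplicate. Read-out was microculture tetrazolium assay. IC50 is the concentration that cut optical density by 50% versus untreated controls.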

The subject of a further test is HT-29. Description: Antiproliferative activity against human HT29 cells after 96 hrs by microculture tetrazolium assay. The settings on record: HT-29, 96 h.
The target of test [2] is T1, Serine/threonine-protein kinase Chk1 (Homo sapiens) (UniProt O14757).
T1 sequence (whole entry): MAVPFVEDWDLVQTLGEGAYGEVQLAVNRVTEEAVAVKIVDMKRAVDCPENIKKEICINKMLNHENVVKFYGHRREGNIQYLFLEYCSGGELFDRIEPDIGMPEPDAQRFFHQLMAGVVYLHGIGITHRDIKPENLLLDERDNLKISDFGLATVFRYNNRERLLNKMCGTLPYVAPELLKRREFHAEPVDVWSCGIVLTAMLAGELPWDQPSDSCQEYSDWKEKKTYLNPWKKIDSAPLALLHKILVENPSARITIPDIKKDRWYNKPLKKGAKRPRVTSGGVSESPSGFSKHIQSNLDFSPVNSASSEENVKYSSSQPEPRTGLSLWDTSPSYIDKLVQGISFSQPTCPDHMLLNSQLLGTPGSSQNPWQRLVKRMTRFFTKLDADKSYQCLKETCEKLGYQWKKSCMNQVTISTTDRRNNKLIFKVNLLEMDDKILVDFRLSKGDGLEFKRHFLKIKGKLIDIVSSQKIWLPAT
Description: Inhibition of human Chk1 expressed in sf9-baculovirus system at 10 uM.

Test [3] has as its target T2, Serine/threonine-protein kinase Chk1 (Homo sapiens, UniProt O14757).
T2 sequence (O14757 whole entry): T1 sequence (whole entry)
Description: Inhibition of human Chk1 expressed in sf9-baculovirus system. The essentials:
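Kinase was GST-tagged Chk1 purified from extracts of Sf9 cells infected with a GST-Chk1 baculovirus. Assay format followed a published method.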

The test system of test [4] is L1210. Description: Cell cycle arrest in mouse L1210 cells by accumulation at G2M phase at 1 uM after 21 hrs by flow cytometry. Format: functional. Summed up: (§1)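 L1210 cells at 2.5 × 10⁵ cells/mL incubated 21 h with various compound concentrations. Fixed in 70% ethanol, washed, then stained 30 min in D-PBS containing RNAse and propidium iodide. DNA content analysed by flow cytometry.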
On the technique in general: In flow cytometry, cells or beads pass a laser one at a time.

Test [5] deals with L1210. Put plainly: Cell cycle arrest in mouse L1210 cells by accumulation at G2M phase at 5 uM after 21 hrs by flow cytometry. Format: functional. Summed up:
as §1

Test [6] concerns L1210. Put plainly: Cell cycle arrest in mouse L1210 cells by accumulation at G1 phase at 1 uM after 21 hrs by flow cytometry. Format: functional. Summed up: as §1
Test [7] deals with L1210. Description: Toxicity against mouse L1210 cells at 20 uM. Format: functional, cell-based.

In the case of `CN1C(=O)c2c(c3c4cnccc4[nH]c3c3[nH]c4cc(OCc5ccccc5)ccc4c23)C1=O`, the IC50 with L1210 [1] is 0.6 µM; in the test with HT-29, 2 µM. Also, in test [2], the inhibition was found to be 27%.
For `CN(C)CCN1C(=O)c2c(c3c4cnccc4[nH]c3c3[nH]c4cc(OCc5ccccc5)ccc4c23)C1=O` the same measures were 1.4 µM, 2.9 µM and 32.7%.
As for `O=C1NC(=O)c2c1c1c3ccc(O)cc3[nH]c1c1[nH]c3ccncc3c21`, the IC50 is 3.3 µM in the test on L1210 [1], above 100 µM with HT-29 and 0.014 µM in test [3]. Moreover, the inhibition in test [2] turned out to be 98.7%.
As to `CN(C)CCN1C(=O)c2c(c3c4cc5c(cc4[nH]c3c3[nH]c4ccncc4c23)OCO5)C1=O`, the IC50 stood at 0.195 µM in the test with L1210 [1] and 1.76 µM with HT-29. Moreover, the Activity with L1210 [4] came out at 62%. Besides, the inhibition in test [2] was found to be 6.7%.
Regarding `O=C1NC(=O)c2c1c1c3ccc(OCc4ccccc4)cc3[nH]c1c1[nH]c3ccncc3c21`, the IC50 was 1.1 µM in the test on L1210 [1], 32.4 µM in the test on HT-29 and 0.072 µM in test [3]. Moreover, in the test with L1210 [5], the Activity amounted to 43%. The molecule also displayed an inhibition in test [2] of 95.9%.
Turning to `CN1C(=O)c2c(c3c4ccccc4n([C@@H]4O[C@H](CO)[C@@H](O)[C@H](O)[C@H]4O)c3c3[nH]c4cc[n+](Cc5ccccc5)cc4c23)C1=O`, the values for the IC50 in the test on L1210 [1] and in the test with HT-29 were 12.8 µM and 63.7 µM, respectively. Besides, in test [2], the inhibition is 51.4%.
`CN1C(=O)c2c(c3c4cc5c(cc4[nH]c3c3[nH]c4ccncc4c23)OCO5)C1=O`: the IC50 worked out at 0.495 µM with L1210 [1] and 3.35 µM in the test with HT-29. In test [2], this molecule displayed an inhibition of 26.7%.
The corresponding values for `CN(C)CCN1C(=O)c2c(c3c4cc(OCc5ccccc5)ccc4[nH]c3c3[nH]c4ccncc4c23)C1=O` are 16.3 µM, 19.5 µM and 17.6%.
Turning to `O=C1NC(=O)c2c1c1c3cnccc3[nH]c1c1[nH]c3ccc(OCc4ccccc4)cc3c21`, the IC50 in the test with L1210 [1] was 1.5 µM; with HT-29, 7.6 µM; in test [3] it was 1.32 µM. For the same molecule, the inhibition in test [2] was found to be 90.6%.
With `CN(C)CCN1C(=O)c2c(c3c4cc(O)ccc4[nH]c3c3[nH]c4ccncc4c23)C1=O`, the values for the IC50 in the test with L1210 [1] and in the test on HT-29 were 2.6 µM and 50.9 µM, respectively. The inhibition in test [2] was 48.9%.
On to `CC(=O)OC[C@H]1O[C@@H](n2c3ccccc3c3c4c(c5c6c[n+](Cc7ccccc7)ccc6[nH]c5c32)C(=O)N(C)C4=O)[C@H](OC(C)=O)[C@@H](OC(C)=O)[C@@H]1OC(C)=O`, for which the IC50 was 14.3 µM in the test on L1210 [1] and above 100 µM in the test on HT-29. In test [2], this molecule came in with an inhibition of 46.5%.
Consider `O=C1NC(=O)c2c1c1c3ccccc3[nH]c1c1[nH]c3ccncc3c21`, for which, in the test on L1210 [6], the Activity is on record as 60%. Further, the IC50 stood at 0.6 µM in the test with L1210 [1], 1.5 µM in the test on HT-29 and 5 µM in test [3]. In test [2], the inhibition worked out at 98.6%.
Take `CN(C)CCN1C(=O)c2c(c3c4cnccc4[nH]c3c3[nH]c4ccccc4c23)C1=O`: the IC50 in the test with L1210 [1] worked out at 0.47 µM; with HT-29 it was 3.8 µM. This molecule yielded an inhibition in test [2] of 49.4%.
For `O=C1NC(=O)c2c1c1c3cnccc3[nH]c1c1[nH]c3ccc(O)cc3c21`, the values for the IC50 (in the test with L1210 [1]; in the test with HT-29; in test [3]) were 80.7 µM, above 100 µM and 0.027 µM, respectively. Besides, the inhibition in test [2] turned out to be 99.1%.
`CN1C(=O)c2c(c3c4cc(O)ccc4[nH]c3c3[nH]c4ccncc4c23)C1=O`: the IC50 with L1210 [1] is 11.9 µM; with HT-29, above 100 µM. This molecule also registered an inhibition in test [2] of 38.5%.
`CN1C(=O)c2c(c3c4ccccc4n([C@@H]4O[C@H](COCc5ccccc5)[C@@H](OCc5ccccc5)[C@H](OCc5ccccc5)[C@H]4OCc4ccccc4)c3c3[nH]c4ccncc4c23)C1=O` had an IC50 in the test with L1210 [1] above 100 µM. The inhibition in test [2] was 49%.
With `CN1C(=O)c2c(c3c4cnccc4[nH]c3c3[nH]c4cc(O)ccc4c23)C1=O`, the result in the test on L1210 [7] was Active. In addition, the IC50 with L1210 [1] stood at 2.7 µM; in the test on HT-29 it was 16.2 µM; in test [3] it was 5 µM. Moreover, the inhibition in test [2] is 66.6%.
